# ChEMBL document CHEMBL4316597, “Design, Synthesis, and Biological Evaluation of Itaconic Acid Derivatives as Potential Anti-Influenza Agents” (J Med Chem, 2019)
# Calls of active or inactive are those of the source. The calls are words filed in the database; no cut-off is given here.
# How the values were obtained:
# [1] = Selectivity ratio of CC50 for MDCK cells to EC50 for pandemic Influenza A virus A/TW/90206/09 (H1N1) SO4; format: toxicity; conditions: dog, read-out: Ratio CC50/EC50
# Outline: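 MDCK cells (2 × 10^4/well, E10, 16–24 h) infected at nine-fold TCID50 with compound for 72 h, 37 °C, 5% CO2. Cells were fixed in 4% paraformaldehyde and stained with crystal violet; EC50 is from Reed–Muench. For CC50, cells had compound alone for 72 h, then MTT 3 h, DMSO, A570, Reed–Muench. SI = CC50/EC50; three independent experiments.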
# [2] = tested on: Influenza A virus; experiment: Inhibition of viral protein sub-cellular distribution in Influenza A virus (A/WSN/33) infected in MDCK cells assessed as reduction in PA protein distribution to cytoplasm at 10 uM measured after 9 hrs post infection by IF-staining based microscopy; format: functional, organism-based; conditions: A/WSN/1933(H1N1)
# Outline: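 MDCK cells grown on coverslips (2 × 10^5/well, 16 h), infected at MOI 0.1 for 1 h, washed, then kept in E0 with test compound (1 or 10 μM) or LMB 10 nM; DMSO 0.05% as mock. Fixed at 9 h pi in 4% paraformaldehyde and immunostained for M1, NP, NS2 or PA (1:50), with Hoechst nuclear stain. Viewed by confocal microscopy at 63×. NP nuclear/cytoplasmic intensity ratio quantified; three independent experiments.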
compound,measurement,setting,value
C=C(CC(=O)Nc1ccc(F)cc1F)C(=O)Nc1ccc(F)cc1F,selectivity ratio,[1],28
same,inhibition,[2],inactive
